Test results reported in ChEMBL document CHEMBL2311339, “Identification of GZD824 as an orally bioavailable inhibitor that targets phosphorylated and nonphosphorylated breakpoint cluster region-Abelson (Bcr-Abl) kinase and overcomes clinically acquired mutation-induced resistance against imatinib” (J Med Chem, 2013).
Active and inactive are the calls of the source. No cut-off for these calls is given here.

Assays:
[1] = system: BaF3; assay: Antitumor activity against mouse BA/F3 cells expressing BCR-ABL T315I mutant allografted in SCID mouse assessed as suppression of cell proliferation at 5 to 20 mg/kg/day, po qd for 10 days relative to untreated vehicle; format: functional, organism-based
How it was run: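 Ba/F3 Bcr-Abl T315I cells stably carrying firefly luciferase, in saline, were injected i.v. into SCID nude mice (2 × 10^6 cells/0.1 mL). Imaging began 5−7 days later: i.p. D-luciferin, halothane anaesthesia, images after 5 min. Mice were randomised by signal and dosed by oral gavage once daily for 10 days (5, 10, 20 mg/kg/day; imatinib 100 mg/kg; vehicle). Luminescence was quantified; survival by Kaplan−Meier with log-rank test.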

[2] = system: BaF3; assay: Antitumor activity against mouse BA/F3 cells expressing BCR-ABL T315I mutant allografted in SCID mouse assessed as induction of tumor regression at 20 mg/kg/day, po qd for 14 days; format: functional, organism-based
How it was run: (§1)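 Ba/F3 cells stably expressing Bcr-Abl (wild type or mutant) were grown in RPMI 1640 with 10% FBS and no IL-3, then suspended in saline (2.5 × 10^7 cells/mL) and given as 0.2 mL s.c. in the right flank. Groups were randomised at 100−200 mm3. Once-daily oral gavage for 14 days in DMSO/Cremophor/ethanol/saline vehicle; reference imatinib 50 or 100 mg/kg/day. Volume L × W²/2 every 2 days; n = 10; t test versus vehicle.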

[3] = system: BaF3; assay: Antitumor activity against mouse BA/F3 cells expressing wild type BCR-ABL allografted in SCID mouse assessed as induction of tumor regression at 5 mg/kg/day, po qd for 14 days; format: functional, organism-based; how it was run: as §1
[4] = system: BaF3; assay: Antitumor activity against mouse BA/F3 cells expressing BCR-ABL T315I mutant allografted in po dosed SCID mouse assessed as inhibition of tumor growth administered qd for 14 days; format: functional, organism-based; how it was run: as §1
[5] = system: Mus musculus; assay: Toxicity in human K562 cells xenografted mouse assessed as mortality; format: organism-based; conditions: in vivo
How it was run: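 K562 cells suspended in normal saline (2.5 × 10^7 cells/mL), 0.2 mL injected subcutaneously into the right flank. Mice were randomised once mean tumour volume reached 100−200 mm3. Oral gavage once daily for 14 days, in 1% DMSO/22.5% Cremophor/7.5% ethanol/69% saline. Tumour volume (L × W²/2) and body weight taken every 2 days; recurrence followed 20 days after dosing stopped. n = 10/group; unpaired t test versus vehicle.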

[6] = system: KU812; assay: Antitumor activity against human KU812 cells xenografted in mouse assessed as induction of tumor regression at 1 mg/kg, po qd for 14 days; format: functional, organism-based; set-up: dose 1 mg/kg
[7] = system: K562; assay: Antitumor activity against human K562 cells xenografted in mouse assessed as inhibition of tumor growth at 1 mg/kg, po qd for 14 days; format: functional; conditions: K562, 336 h, read-out: TGI
How it was run: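 K562 cells in normal saline (2.5 × 10^7 cells/mL, 0.2 mL) injected subcutaneously into right flank; mice randomized when mean tumor volume reached 100−200 mm3. Dosing once daily by oral gavage for 14 consecutive days in 1% DMSO, 22.5% Cremophor, 7.5% ethanol, 69% saline. Tumor volume (L × W2/2) and body weight every 2 days; n = 10/group; unpaired Student's t test vs vehicle.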

[8] = Clearance in rat at 5 mg/kg, iv; format: ADME, organism-based; set-up: dose 5 mg/kg, route intravenous; conditions: in vivo
How it was run: (§2)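 Bismesylate salt given to rats as a single iv dose of 5 mg/kg or a single oral dose of 25 mg/kg. Plasma drug levels were followed over time to derive the PK parameters. The 12 h and 24 h plasma levels come from the oral 25 mg/kg dose.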

[9] = Mean residence time in rat at 5 mg/kg, iv; format: ADME, organism-based; set-up: dose 5 mg/kg, route intravenous; conditions: in vivo; how it was run: as §2
[10] = AUC (0 to t) in rat at 5 mg/kg, iv; format: ADME, organism-based; set-up: dose 5 mg/kg, route intravenous; conditions: plasma; how it was run: as §2
[11] = system: Caco-2; assay: Efflux ratio of permeability from […] in human Caco2 cells; format: ADME, cell-based
[12] = target: Cytochrome P450 2C19 (Homo sapiens, UniProt P33261); assay: Inhibition of human recombinant CYP2C19 after 30 mins; format: ADME
[13] = target: Cytochrome P450 1A2 (Homo sapiens, UniProt P05177); assay: Inhibition of human recombinant CYP1A2 at 30 uM after 30 mins; format: ADME; conditions: recombinant enzyme, 0.5 h
[14] = target: Cytochrome P450 2D6 (Homo sapiens, UniProt P10635); assay: Inhibition of human recombinant CYP2D6 at 30 uM after 30 mins; format: ADME; conditions: recombinant enzyme, 0.5 h
[15] = Cytotoxicity against human SUP-B15 cells expressing BCR-ABL assessed as growth inhibition after 72 hrs by CCK-8 assay; format: functional, cell-based; conditions: SUP-B15, 72 h
How it was run: (§3)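 Log-phase human leukemia cells were seeded at about 3000 cells/well and treated 24 h later for 72 h. CCK-8 was then incubated with the cells for 3 h and read as OD450 − OD650. Viability was normalized to vehicle wells and cell-free blanks, and IC50 taken as the mean of three experiments.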

[16] = Cytotoxicity against human KU812 cells expressing BCR-ABL assessed as growth inhibition after 72 hrs by CCK-8 assay; format: functional, cell-based; conditions: KU812, 72 h; how it was run: as §3
[17] = Cytotoxicity against mouse BA/F3 cells expressing BCR-ABL E355G mutant assessed as growth inhibition after 72 hrs by CCK-8 assay; conditions: BaF3, 72 h
[18] = Cytotoxicity against mouse BA/F3 cells expressing BCR-ABL E255K mutant assessed as growth inhibition after 72 hrs by CCK-8 assay; conditions: BaF3, 72 h
[19] = Cytotoxicity against mouse BA/F3 cells expressing BCR-ABL E255V mutant assessed as growth inhibition after 72 hrs by CCK-8 assay; conditions: BaF3, 72 h
[20] = Cytotoxicity against mouse BA/F3 cells expressing BCR-ABL L248V mutant assessed as growth inhibition after 72 hrs by CCK-8 assay; conditions: BaF3, 72 h
[21] = target: Angiopoietin-1 receptor (Homo sapiens) (UniProt Q02763); assay: Binding affinity to TIE2 (unknown origin) at 10 nM after 2 hrs by FRET assay
[22] = target: Tyrosine-protein kinase receptor Tie-1 (Homo sapiens) (UniProt P35590); assay: Binding affinity to TIE1 (unknown origin) at 10 nM after 2 hrs by FRET assay
[23] = target: Proto-oncogene tyrosine-protein kinase receptor Ret (Homo sapiens) (UniProt P07949); assay: Binding affinity to RET (unknown origin) at 10 nM after 2 hrs by FRET assay
[24] = target: Tyrosine-protein kinase ABL1 (Homo sapiens, UniProt P00519, T315I); assay: Binding affinity to phosphorylated ABL1 T315I mutant (unknown origin) after 1 hr
[25] = target: Tyrosine-protein kinase ABL1 (Homo sapiens, UniProt P00519, H396P); assay: Binding affinity to non phosphorylated ABL1 H396P mutant (unknown origin) after 1 hr
[26] = target: Tyrosine-protein kinase ABL1 (Homo sapiens, UniProt P00519, Y253F); assay: Inhibition of human recombinant ABL1 Y253F mutant expressed in insect cells after 30 mins by FRET assay; format: cell-based
[27] = target: Tyrosine-protein kinase ABL1 (Homo sapiens, UniProt P00519, E255K); assay: Inhibition of human recombinant ABL1 E255K mutant expressed in insect cells after 30 mins by FRET assay; format: cell-based
[28] = Half life in rat liver microsomes at 1 uM; format: ADME, Microsome

Chain of Cytochrome P450 1A2 (P05177 whole entry): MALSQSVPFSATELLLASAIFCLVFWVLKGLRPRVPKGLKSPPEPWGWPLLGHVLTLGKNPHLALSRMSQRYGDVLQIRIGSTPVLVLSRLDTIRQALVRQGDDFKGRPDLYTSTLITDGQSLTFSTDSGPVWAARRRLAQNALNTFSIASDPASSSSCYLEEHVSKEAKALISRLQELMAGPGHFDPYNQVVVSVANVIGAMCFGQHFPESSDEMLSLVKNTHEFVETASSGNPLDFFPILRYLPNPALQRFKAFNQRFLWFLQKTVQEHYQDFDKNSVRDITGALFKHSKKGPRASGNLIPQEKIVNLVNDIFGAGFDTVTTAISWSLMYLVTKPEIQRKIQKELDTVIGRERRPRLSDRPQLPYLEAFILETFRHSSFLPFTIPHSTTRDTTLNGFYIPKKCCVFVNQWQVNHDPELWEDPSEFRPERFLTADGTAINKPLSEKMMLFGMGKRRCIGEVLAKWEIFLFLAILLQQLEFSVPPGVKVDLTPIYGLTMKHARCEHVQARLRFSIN
Chain of Cytochrome P450 2C19 (P33261 whole entry): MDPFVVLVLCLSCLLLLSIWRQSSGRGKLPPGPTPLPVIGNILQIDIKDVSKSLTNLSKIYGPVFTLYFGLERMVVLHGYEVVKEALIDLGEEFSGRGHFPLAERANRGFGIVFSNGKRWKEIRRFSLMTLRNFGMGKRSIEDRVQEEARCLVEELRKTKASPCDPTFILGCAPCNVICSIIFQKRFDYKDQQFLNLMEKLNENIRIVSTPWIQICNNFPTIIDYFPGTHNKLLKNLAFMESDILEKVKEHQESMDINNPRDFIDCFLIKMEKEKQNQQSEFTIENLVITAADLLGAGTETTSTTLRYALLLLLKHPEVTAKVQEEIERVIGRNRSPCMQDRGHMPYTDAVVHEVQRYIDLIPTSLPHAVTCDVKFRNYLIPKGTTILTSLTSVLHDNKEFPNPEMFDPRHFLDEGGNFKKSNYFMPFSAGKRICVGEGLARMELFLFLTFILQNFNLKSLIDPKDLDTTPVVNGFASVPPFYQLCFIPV
Chain of Angiopoietin-1 receptor (Homo sapiens) (Q02763 whole entry): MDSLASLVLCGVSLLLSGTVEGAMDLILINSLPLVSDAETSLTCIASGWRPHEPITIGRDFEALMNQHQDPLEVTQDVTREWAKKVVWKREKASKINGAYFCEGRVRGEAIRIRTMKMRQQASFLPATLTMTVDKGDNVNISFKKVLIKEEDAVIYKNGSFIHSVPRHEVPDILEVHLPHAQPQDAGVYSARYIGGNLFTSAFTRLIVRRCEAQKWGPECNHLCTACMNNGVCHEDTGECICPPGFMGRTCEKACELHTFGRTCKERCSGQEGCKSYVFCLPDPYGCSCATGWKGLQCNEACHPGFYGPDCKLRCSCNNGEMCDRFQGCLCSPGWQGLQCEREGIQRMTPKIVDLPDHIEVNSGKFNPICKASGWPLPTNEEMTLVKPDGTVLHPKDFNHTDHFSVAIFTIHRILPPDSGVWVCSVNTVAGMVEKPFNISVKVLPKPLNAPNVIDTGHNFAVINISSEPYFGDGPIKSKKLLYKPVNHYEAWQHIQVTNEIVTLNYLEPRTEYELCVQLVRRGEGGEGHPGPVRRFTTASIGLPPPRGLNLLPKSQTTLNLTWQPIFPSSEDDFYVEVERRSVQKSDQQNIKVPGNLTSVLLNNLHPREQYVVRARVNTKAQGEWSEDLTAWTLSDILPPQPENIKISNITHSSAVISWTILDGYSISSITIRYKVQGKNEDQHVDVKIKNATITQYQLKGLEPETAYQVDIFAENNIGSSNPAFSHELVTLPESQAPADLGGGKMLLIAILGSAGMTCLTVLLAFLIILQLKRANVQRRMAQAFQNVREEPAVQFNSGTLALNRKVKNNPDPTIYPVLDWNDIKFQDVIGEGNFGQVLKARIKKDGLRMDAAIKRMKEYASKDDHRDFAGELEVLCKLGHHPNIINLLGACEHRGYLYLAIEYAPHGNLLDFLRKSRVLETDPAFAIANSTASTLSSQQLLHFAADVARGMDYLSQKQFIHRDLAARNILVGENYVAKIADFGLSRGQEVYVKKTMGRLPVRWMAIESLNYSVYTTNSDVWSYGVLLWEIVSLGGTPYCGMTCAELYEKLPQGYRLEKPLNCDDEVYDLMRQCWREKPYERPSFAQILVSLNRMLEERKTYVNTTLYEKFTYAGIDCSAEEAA
Chain of Proto-oncogene tyrosine-protein kinase receptor Ret (Homo sapiens) (P07949 whole entry): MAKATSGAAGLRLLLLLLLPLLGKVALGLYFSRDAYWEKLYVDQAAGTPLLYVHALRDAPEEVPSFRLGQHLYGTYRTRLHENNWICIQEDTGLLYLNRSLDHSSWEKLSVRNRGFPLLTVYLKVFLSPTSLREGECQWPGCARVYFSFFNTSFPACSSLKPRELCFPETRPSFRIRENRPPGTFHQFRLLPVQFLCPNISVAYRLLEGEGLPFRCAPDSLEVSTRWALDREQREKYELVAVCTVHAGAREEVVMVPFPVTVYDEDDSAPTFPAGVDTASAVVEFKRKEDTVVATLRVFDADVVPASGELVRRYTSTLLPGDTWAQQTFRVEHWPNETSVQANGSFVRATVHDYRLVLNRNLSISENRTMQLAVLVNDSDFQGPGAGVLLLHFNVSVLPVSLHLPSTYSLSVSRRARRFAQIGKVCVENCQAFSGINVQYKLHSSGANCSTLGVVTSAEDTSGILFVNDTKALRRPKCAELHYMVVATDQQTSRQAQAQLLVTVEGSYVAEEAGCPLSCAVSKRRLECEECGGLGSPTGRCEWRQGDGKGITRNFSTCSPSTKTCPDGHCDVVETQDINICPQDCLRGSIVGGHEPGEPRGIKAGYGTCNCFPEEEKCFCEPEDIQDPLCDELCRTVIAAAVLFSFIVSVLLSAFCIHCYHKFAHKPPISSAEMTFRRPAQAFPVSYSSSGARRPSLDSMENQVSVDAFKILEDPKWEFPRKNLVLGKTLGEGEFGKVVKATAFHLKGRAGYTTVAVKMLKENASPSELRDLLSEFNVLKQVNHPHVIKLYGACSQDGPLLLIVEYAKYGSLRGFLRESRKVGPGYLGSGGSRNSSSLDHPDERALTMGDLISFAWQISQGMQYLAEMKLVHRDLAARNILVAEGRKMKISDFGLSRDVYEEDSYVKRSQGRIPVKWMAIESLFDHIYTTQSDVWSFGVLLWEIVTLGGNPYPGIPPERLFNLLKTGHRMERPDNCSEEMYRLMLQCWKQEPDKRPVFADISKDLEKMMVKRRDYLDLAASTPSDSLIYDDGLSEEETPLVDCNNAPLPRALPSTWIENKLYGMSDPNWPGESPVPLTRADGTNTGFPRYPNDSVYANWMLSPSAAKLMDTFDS
Chain of Tyrosine-protein kinase receptor Tie-1 (Homo sapiens) (P35590 whole entry): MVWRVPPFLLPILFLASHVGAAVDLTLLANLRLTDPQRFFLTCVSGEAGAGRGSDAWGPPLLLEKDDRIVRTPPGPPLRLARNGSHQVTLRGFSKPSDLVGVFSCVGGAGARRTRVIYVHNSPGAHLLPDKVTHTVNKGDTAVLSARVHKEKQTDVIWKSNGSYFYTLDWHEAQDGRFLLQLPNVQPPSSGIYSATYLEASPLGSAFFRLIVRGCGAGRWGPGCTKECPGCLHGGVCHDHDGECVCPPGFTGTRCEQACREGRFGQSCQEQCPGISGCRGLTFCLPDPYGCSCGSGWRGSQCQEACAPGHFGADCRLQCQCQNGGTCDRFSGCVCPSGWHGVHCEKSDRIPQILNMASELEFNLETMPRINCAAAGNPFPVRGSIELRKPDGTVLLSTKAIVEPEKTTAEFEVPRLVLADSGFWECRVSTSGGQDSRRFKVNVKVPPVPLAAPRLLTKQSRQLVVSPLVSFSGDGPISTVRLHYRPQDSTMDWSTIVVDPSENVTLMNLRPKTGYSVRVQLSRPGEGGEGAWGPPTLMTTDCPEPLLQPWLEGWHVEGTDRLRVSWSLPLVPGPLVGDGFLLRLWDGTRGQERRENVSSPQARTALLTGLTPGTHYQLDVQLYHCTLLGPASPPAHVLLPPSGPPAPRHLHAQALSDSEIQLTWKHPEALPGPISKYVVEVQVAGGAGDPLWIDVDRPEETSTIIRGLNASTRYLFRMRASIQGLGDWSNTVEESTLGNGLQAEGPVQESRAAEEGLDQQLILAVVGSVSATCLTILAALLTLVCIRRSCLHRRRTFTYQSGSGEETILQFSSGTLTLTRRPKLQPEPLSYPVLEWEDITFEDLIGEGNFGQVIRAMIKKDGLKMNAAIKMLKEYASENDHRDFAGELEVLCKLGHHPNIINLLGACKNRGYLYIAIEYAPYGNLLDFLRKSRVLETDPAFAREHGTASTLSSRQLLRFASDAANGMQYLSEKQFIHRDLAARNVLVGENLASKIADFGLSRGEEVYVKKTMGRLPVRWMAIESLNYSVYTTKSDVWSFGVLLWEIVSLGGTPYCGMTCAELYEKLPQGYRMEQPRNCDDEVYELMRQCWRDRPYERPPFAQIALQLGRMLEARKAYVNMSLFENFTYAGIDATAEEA
Chain of Cytochrome P450 2D6 (P10635 whole entry): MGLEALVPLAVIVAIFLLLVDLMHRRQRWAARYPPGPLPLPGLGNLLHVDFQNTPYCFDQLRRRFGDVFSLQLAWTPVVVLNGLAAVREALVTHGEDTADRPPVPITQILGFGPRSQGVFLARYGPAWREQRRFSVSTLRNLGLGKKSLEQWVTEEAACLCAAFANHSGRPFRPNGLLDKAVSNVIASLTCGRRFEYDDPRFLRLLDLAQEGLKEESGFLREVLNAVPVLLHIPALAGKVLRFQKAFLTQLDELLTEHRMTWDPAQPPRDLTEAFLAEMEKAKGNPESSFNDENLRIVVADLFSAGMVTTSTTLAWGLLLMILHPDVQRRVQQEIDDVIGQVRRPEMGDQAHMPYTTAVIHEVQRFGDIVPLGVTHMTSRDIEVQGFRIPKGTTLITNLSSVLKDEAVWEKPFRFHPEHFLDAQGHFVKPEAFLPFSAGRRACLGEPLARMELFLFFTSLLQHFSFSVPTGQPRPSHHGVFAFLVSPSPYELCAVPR

Compound: Cc1ccc(C(=O)Nc2ccc(CN3CCN(C)CC3)c(C(F)(F)F)c2)cc1C#Cc1cnc2[nH]ncc2c1 [OLVEREMBATINIB]
- Activity [1]: Active
- Activity [2]: Active
- Activity [3]: Active
- TGI [4]: Active
- Activity [5]: Non-toxic
- Activity [6]: Active
- inhibition in vivo at 1 mg/kg [7]: 68.3%
- clearance [8]: 28.3 mL/min/kg
- MRT [9]: 6.7 h
- AUC(0-t) [10]: 2740 ng·h/mL
- Ratio [11]: 0.9
- IC50 [12]: 990 nM
- inhibition (INH) [13]: Not Active
- inhibition (INH) [14]: Not Active
- IC50 [15]: 2.5 nM
- IC50 [16]: 0.13 nM
- IC50 [17]: 2.6 nM
- IC50 [18]: 3.5 nM
- IC50 [19]: 8.1 nM
- IC50 [20]: 7.3 nM
- Activity [21]: inactive
- Activity [22]: inactive
- Activity [23]: inactive
- Kd [24]: 3.2 nM
- Kd [25]: 0.18 nM
- IC50 [26]: 0.35 nM
- IC50 [27]: 0.27 nM
- half-life at 1 µM [28]: 0.933 h
